In ChEMBL document CHEMBL4346668, “Novel multitarget inhibitors with antiangiogenic and immunomodulator properties” (Eur J Med Chem, 2019):

Tests used:
A549 [1] = experiment: Immunomodulatory activity in human A549 cells assessed as reduction in c-Myc expression level at 100 uM incubated for 24 hrs by ELISA relative to control; format: functional; parameters: scale not given: the % may be the effect or the level left
Procedure, shortened: (§1)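 A549 cells (3·10⁵/well) treated 24 h with compound; final concentration 100 µM for some compounds and 15 µM for others per table footnote. Lysates protein-normalized by Bradford, and PD-L1 and c-Myc quantified by commercial ELISA kits as % of DMSO-treated cells. Mean ± SD of three experiments.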

HMEC-1 [2] = experiment: Antiangiogenic activity against HMEC1 cells assessed as inhibition of tube formation incubated for 20 hrs by matrigel based tube formation assay; format: functional, Homo sapiens
Procedure, shortened: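 HMEC-1 cells in EGM-2MV medium seeded at 2 x 10⁴ cells/well on Matrigel (10 mg/mL, gelled 30 min at 37°C) and attached for 30 min. Compounds were added at different concentrations and tube formation was assessed after 20 h at 37°C. The minimum concentration at which inhibition began was reported. Data representative of three experiments.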

HeLa = experiment: Antiproliferative activity against human HeLa cells incubated for 2 days by MTT assay; format: functional, cell-based; settings: 48 h
Procedure, shortened: (§2)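 MTT assay. Cells seeded at 3 × 10³/well (HeLa, A549, HMEC-1, HEK-293) or 5 × 10³/well (HT-29, MCF-7) in their growth media with serial compound dilutions from 10 mM DMSO stocks. Incubated 2 days at 37 °C, 5% CO₂, then MTT added for 3 h and formazan dissolved in DMSO. A540 read and viability expressed versus untreated cells. IC₅₀ determined graphically; three independent experiments.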

A549 [3] = experiment: Antiproliferative activity against human A549 cells at 200 uM incubated for 24 hrs in presence of Jurkat T cells by trypan blue staining based Neubauer chamber method relative to control; format: functional
Procedure, shortened: (§3)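 Co-culture of 5 × 10⁴ tumor cells/well with 2 × 10⁵ PD-1-expressing Jurkat T cells in 1.5 mL, treated 24 h with compound at 200 µM. Supernatant discarded; tumor cells trypsinized, stained with trypan blue and living cells counted in a Neubauer chamber. Proliferation inhibition (%) attributable to Jurkat presence reported; representative of three experiments.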

A549 [4] = experiment: Induction of apoptosis in human A549 cells assessed as apoptotic cells at 100 uM incubated for 24 hrs by FITC-Annexin V staining based flow cytometric analysis (reference value: 20%); format: functional
[5] = molecular target: Vascular endothelial growth factor receptor 2 (Homo sapiens) (UniProt P35968)
A549 [6] = experiment: Immunomodulatory activity in human A549 cells assessed as reduction in PD-L1 expression level at 100 uM incubated for 24 hrs by ELISA relative to control; format: functional; parameters: scale not given: the % may be the effect or the level left; procedure, shortened: as §1
HT-29 [7] = experiment: Antiproliferative activity against human HT-29 cells incubated for 2 days by MTT assay; format: functional, cell-based; settings: HT-29, 48 h; procedure, shortened: as §2
A549 [8] = experiment: Effect on VEGFR2 in human A549 cells assessed as total VEGFR2 level at 10 uM incubated for 24 hrs by flow cytometric analysis relative to control; format: functional
A549 [9] = experiment: Antiproliferative activity against human A549 cells incubated for 2 days by MTT assay; format: functional, cell-based; settings: A549, 48 h; procedure, shortened: as §2
MCF7 = experiment: Antiproliferative activity against human MCF7 cells incubated for 2 days by MTT assay; format: functional, cell-based; settings: MCF7, 48 h; procedure, shortened: as §2
[10] = molecular target: Programmed cell death 1 ligand 1 (Homo sapiens) (UniProt Q9NZQ7); experiment: Binding affinity to PDL1 (unknown origin) assessed as change in melting temperature at 100 uM by fluorescence based real time RT-PCR analysis
HMEC-1 [11] = experiment: Antiproliferative activity against HMEC1 cells incubated for 2 days by MTT assay; format: cell-based; settings: Homo sapiens, HMEC-1, 48 h; procedure, shortened: as §2
HEK293 = experiment: Antiproliferative activity against HEK293 cells incubated for 2 days by MTT assay; format: cell-based; settings: Homo sapiens, HEK293, 48 h; procedure, shortened: as §2
A549 [12] = experiment: Effect on VEGFR2 in human A549 cells assessed as membrane VEGFR2 level at 10 uM incubated for 24 hrs by flow cytometric analysis relative to control; format: functional
Procedure, shortened: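 A549 cells incubated 24 h with compound at 10 µM. Membrane VEGFR-2 (fixed cells) and total VEGFR-2 (permeabilized or lysate) stained with Alexa Fluor 647 anti-CD309 and quantified by flow cytometry relative to DMSO control; mean ± SD of three experiments.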

A549 [13] = experiment: Effect on VEGFR2 in human A549 cells assessed as total VEGFR2 level at 100 uM incubated for 24 hrs by flow cytometric analysis relative to control; format: functional
HMEC-1 [14] = experiment: Effect on VEGFR2 in HMEC1 cells assessed as total VEGFR2 level at 100 uM incubated for 24 hrs by flow cytometric analysis relative to control; format: functional, Homo sapiens
Procedure, shortened: (§4)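 HMEC-1 cells exposed 24 h to compound at 100 µM. Membrane VEGFR-2 measured on fixed cells stained with Alexa Fluor 647 anti-CD309; total VEGFR-2 measured after Triton X-100 permeabilization before fixation. Read by flow cytometry as % of DMSO control.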

A549 [15] = experiment: Effect on VEGFR2 in human A549 cells assessed as membrane VEGFR2 level at 100 uM incubated for 24 hrs by flow cytometric analysis relative to control; format: functional
Procedure, shortened: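 A549 cells exposed 24 h to compound at 100 µM. Membrane VEGFR-2 stained on fixed cells with Alexa Fluor 647 anti-VEGFR-2; Triton X-100 permeabilization before fixation used for total VEGFR-2. Flow cytometry, % of DMSO control; mean ± SD of three experiments.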

HMEC-1 [16] = experiment: Effect on VEGFR2 in HMEC1 cells assessed as membrane VEGFR2 level at 100 uM incubated for 24 hrs by flow cytometric analysis relative to control; format: functional, Homo sapiens; procedure, shortened: as §4
HT-29 [17] = experiment: Antiproliferative activity against human HT-29 cells at 200 uM incubated for 24 hrs in presence of Jurkat T cells by trypan blue staining based Neubauer chamber method relative to control; format: functional; procedure, shortened: as §3

Programmed cell death 1 ligand 1 (Homo sapiens), sequence (Q9NZQ7 whole entry): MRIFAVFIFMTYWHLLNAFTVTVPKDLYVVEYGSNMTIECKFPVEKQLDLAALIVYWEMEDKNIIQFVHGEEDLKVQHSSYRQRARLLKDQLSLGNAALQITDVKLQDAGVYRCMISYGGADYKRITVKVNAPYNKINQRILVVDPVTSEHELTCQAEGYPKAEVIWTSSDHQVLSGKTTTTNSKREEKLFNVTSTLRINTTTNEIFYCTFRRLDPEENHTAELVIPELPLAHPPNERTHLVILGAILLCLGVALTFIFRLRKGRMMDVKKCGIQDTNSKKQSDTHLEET
Vascular endothelial growth factor receptor 2 (Homo sapiens), sequence (P35968 whole entry): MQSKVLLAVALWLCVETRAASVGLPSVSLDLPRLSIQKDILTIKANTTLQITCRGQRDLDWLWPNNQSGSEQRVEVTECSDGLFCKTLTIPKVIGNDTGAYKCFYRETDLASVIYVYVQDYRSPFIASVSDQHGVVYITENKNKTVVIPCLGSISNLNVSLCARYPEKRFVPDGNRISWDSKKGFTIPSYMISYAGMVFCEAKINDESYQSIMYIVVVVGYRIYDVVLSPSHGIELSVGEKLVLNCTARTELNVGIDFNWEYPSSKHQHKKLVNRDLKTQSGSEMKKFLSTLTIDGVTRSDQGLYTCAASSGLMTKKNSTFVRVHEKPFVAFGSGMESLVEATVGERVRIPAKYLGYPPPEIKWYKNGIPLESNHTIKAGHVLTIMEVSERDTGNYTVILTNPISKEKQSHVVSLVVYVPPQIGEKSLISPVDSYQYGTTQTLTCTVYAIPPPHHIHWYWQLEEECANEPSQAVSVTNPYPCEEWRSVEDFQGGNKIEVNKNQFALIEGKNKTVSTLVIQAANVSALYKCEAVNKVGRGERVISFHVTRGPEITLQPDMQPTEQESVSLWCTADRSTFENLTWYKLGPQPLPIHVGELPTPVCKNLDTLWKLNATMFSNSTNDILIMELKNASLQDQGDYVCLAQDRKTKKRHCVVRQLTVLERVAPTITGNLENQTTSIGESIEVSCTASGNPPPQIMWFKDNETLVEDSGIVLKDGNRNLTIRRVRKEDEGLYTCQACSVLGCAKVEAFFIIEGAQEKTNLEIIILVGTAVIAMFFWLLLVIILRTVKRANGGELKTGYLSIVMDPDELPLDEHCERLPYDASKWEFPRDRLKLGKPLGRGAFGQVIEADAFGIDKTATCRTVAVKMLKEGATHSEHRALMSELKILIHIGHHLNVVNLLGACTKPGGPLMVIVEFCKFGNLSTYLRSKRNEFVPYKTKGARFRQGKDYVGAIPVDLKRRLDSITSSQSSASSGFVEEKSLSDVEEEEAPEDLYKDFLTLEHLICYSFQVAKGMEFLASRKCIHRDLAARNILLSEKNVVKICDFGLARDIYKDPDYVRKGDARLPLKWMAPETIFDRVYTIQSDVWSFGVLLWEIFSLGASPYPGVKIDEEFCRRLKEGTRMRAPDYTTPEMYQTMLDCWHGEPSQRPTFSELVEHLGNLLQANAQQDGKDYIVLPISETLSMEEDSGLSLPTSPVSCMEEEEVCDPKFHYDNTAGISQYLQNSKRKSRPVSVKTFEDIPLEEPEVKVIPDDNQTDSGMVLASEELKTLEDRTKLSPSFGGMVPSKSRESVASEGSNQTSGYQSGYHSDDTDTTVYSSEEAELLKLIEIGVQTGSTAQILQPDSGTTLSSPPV

Compound | Activity (A549 [1]) [%] | MAC (HMEC-1 [2]) [µM] | IC50 (HeLa) [µM] | Activity (A549 [3]) [%] | Activity (A549 [4]) [%] | ΔTm [5] [°C] | Activity (A549 [6]) [%] | IC50 (HT-29 [7]) [µM] | Activity (A549 [8]) [%] | IC50 (A549 [9]) [µM] | IC50 (MCF7) [µM] | ΔTm [10] [°C] | IC50 (HMEC-1 [11]) [µM] | IC50 (HEK293) [µM] | Activity (A549 [12]) [%] | Activity (A549 [13]) [%] | Activity (HMEC-1 [14]) [%] | Activity (A549 [15]) [%] | Activity (HMEC-1 [16]) [%] | Activity (HT-29 [17]) [%]
COc1ccc(CCc2cccc(NC(=O)Nc3ccc(Cl)cc3)c2)cc1 | 44 | 100 | 21 | 16 | 65 | 10.2 | 38 | 1.5 | 96 | > 200 | 15.3 | 2.27 | > 200 | 1.8 | 97 |  |  |  |  | 
COc1ccc(Cc2cn(CCNC(=O)Nc3cccc(Br)c3)nn2)cc1 |  |  | > 200 |  |  | 7.34 | 80 | > 200 |  | > 200 | > 200 | 0.79 | > 200 | > 200 |  | 80 | 78 | 98 | 79 | 
COc1ccc(Cc2cn(CCNC(=O)Nc3cccc(C)c3)nn2)cc1 |  |  | > 200 |  |  | 5.21 | 90 | > 200 |  | > 200 | > 200 | 2.55 | > 200 | > 200 |  |  | 91 |  | 76 | 
COc1ccc(/C=C\c2cccc(NC(=O)Nc3ccc(Cl)cc3)c2)cc1 |  | 1 | 8 |  | 69 |  | 75 | 33 | 100 | 29 | 17 |  | 33 | 20 | 118 |  |  |  |  | 
COc1ccc(/C=C\c2cccc(NC(=O)Nc3cccc(Cl)c3)c2)cc1 |  | 10 | 10.5 |  | 17 |  | 92 | 20 | 186 | 38 | 37.2 |  | 32.9 | 5 | 102 |  |  |  |  | 
CCN(CC)CCNC(=O)c1c(C)[nH]c(/C=C2\C(=O)Nc3ccc(F)cc32)c1C [SUNITINIB] |  | 3 | 7.8 |  | 56 |  |  | 3.8 |  | 11 | 0.08 |  | 7 | 5 |  |  |  |  |  | 
COc1ccc(Cc2cn(CCNC(=O)Nc3ccccc3C)nn2)cc1 |  | 200 | > 200 |  |  | 9.98 | 82 | > 200 |  | > 200 | > 200 | 2.18 | > 200 | > 200 |  |  | 100 |  | 79 | 
COc1ccc(Cc2cn(CCNC(=O)Nc3cccc(Cl)c3)nn2)cc1 | 60 | 50 | > 200 | 49 |  | 7.34 | 70 | > 200 |  | > 200 | > 200 | 1.89 | > 200 | > 200 |  | 86 | 81 | 95 | 74 | 76
